Legend:
[1] = Drug metabolism in Sprague-Dawley rat cecal contents assessed as colonic bacteria-mediated rate for final reduction product formation relative to sulfasalazine reduction rate; type: ADME
In short: (§1)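 The reduction was followed by reversed-phase HPLC with photodiode-array detection on a C18 column at 30 °C and 1 mL/min. Elution used a gradient of methanol against 50 mM potassium phosphate buffer, pH 6.8, containing 0.1% tetrabutylammonium hydroxide.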

[2] = Drug metabolism in Sprague-Dawley rat cecal contents assessed as accumulation of colonic bacteria-mediated final reduction product level at 2 mM; type: ADME; settings: 2000 µM; in short: as §1

Compound `O=C(O)c1cccc([N+](=O)[O-])c1` has a Ratio [1] of 0.759.
For `CN(C)c1ccc([N+](=O)[O-])cc1C(=O)O`, the Ratio [1] was 0.724.
With `O=C(O)c1cc(SSc2ccc(O)c(C(=O)O)c2)ccc1O` the Drug metabolism [2] was “Active”.
With `O=C(O)c1cc(/N=N/c2ccc(O)c(C(=O)O)c2)ccc1O` [OLSALAZINE] the Drug metabolism [2] was “Active”.
In the case of `O=C(O)c1cc([N+](=O)[O-])ccc1O`, the Ratio [1] is reported as 0.45 and the Drug metabolism [2] is reported as “Active”.
In the case of `O=C(O)c1cc(C(=O)O)cc([N+](=O)[O-])c1`, the Ratio [1] is reported as 0.128.
With `Cc1ccc([N+](=O)[O-])cc1C(=O)O` the Ratio [1] was 0.603.
In the case of `O=C(O)c1cc([N+](=O)[O-])ccc1Cl`, the Ratio [1] is reported as 1.013.
Work on `O=C(O)c1cc([N+](=O)[O-])cc(C(F)(F)F)c1` yielded a Ratio [1] of 1.222.
`O=C(O)c1ccc([N+](=O)[O-])cc1C(=O)O` gave a Ratio [1] of 0.113.

From ChEMBL document CHEMBL2176895, “Bacterial reduction as means for colonic drug delivery: can other chemical groups provide an alternative to the azo bond?” (J Med Chem, 2012)
